# Test results from ChEMBL document CHEMBL2062435, “Synthesis and in vitro antibacterial activity of gemifloxacin derivatives containing a substituted benzyloxime moiety” (2012).
# Tested on: Enterococcus faecium
# Assay: Antimicrobial activity against Enterococcus faecium 10-5 after 18-24 hrs by two-fold serial dilution method
# Format: functional
# Method in brief: (§1)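 Agar-medium twofold serial dilution against Gram-positive and Gram-negative strains; MIC taken as the lowest compound concentration giving complete inhibition of bacterial growth after incubation at 35 °C for 18-24 h.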
row,SMILES,MIC [µg/mL]
1,CS(=O)(=O)O.NCC1CN(c2nc3c(cc2F)c(=O)c(C(=O)O)cn3C2CC2)C/C1=N\OCc1cc2c(cc1Cl)OCO2 (racemic),8

# Tested on: Staphylococcus epidermidis
# Assay: Antimicrobial activity against extended spectrum beta-lactamases-producing methicillin-sensitive Staphylococcus epidermidis 10-11 after 18-24 hrs by two-fold serial dilution method
# Format: functional
# Method in brief: as §1
row,SMILES,MIC [µg/mL]
1,CS(=O)(=O)O.NCC1CN(c2nc3c(cc2F)c(=O)c(C(=O)O)cn3C2CC2)C/C1=N\OCc1cc2c(cc1Cl)OCO2 (racemic),0.25

# Tested on: Enterococcus faecalis
# Assay: Antimicrobial activity against Enterococcus faecalis 10-7 after 18-24 hrs by two-fold serial dilution method
# Format: functional
# Method in brief: as §1
row,SMILES,MIC [µg/mL]
1,CS(=O)(=O)O.NCC1CN(c2nc3c(cc2F)c(=O)c(C(=O)O)cn3C2CC2)C/C1=N\OCc1cc2c(cc1Cl)OCO2 (racemic),4

# Tested on: Escherichia coli
# Assay: Antimicrobial activity against extended spectrum beta-lactamases-producing Escherichia coli 10-3 after 18-24 hrs by two-fold serial dilution method
# Format: functional
# Method in brief: as §1
row,SMILES,MIC [µg/mL]
1,CS(=O)(=O)O.NCC1CN(c2nc3c(cc2F)c(=O)c(C(=O)O)cn3C2CC2)C/C1=N\OCc1cc2c(cc1Cl)OCO2 (racemic),> 128

# Tested on: Klebsiella pneumoniae
# Assay: Antimicrobial activity against Klebsiella pneumoniae 10-3 after 18-24 hrs by two-fold serial dilution method
# Format: functional
# Method in brief: as §1
row,SMILES,MIC [µg/mL]
1,CS(=O)(=O)O.NCC1CN(c2nc3c(cc2F)c(=O)c(C(=O)O)cn3C2CC2)C/C1=N\OCc1cc2c(cc1Cl)OCO2 (racemic),8

# Tested on: Klebsiella pneumoniae
# Assay: Antimicrobial activity against extended spectrum beta-lactamases-producing Klebsiella pneumoniae 10-1 after 18-24 hrs by two-fold serial dilution method
# Format: functional
# Method in brief: as §1
row,SMILES,MIC [µg/mL]
1,CS(=O)(=O)O.NCC1CN(c2nc3c(cc2F)c(=O)c(C(=O)O)cn3C2CC2)C/C1=N\OCc1cc2c(cc1Cl)OCO2 (racemic),> 128

# Tested on: Streptococcus pneumoniae
# Assay: Antimicrobial activity against extended spectrum beta-lactamases-producing Streptococcus pneumoniae 10-4 after 18-24 hrs by two-fold serial dilution method
# Format: functional
# Method in brief: as §1
row,SMILES,MIC [µg/mL]
1,CS(=O)(=O)O.NCC1CN(c2nc3c(cc2F)c(=O)c(C(=O)O)cn3C2CC2)C/C1=N\OCc1cc2c(cc1Cl)OCO2 (racemic),2

# Tested on: Escherichia coli
# Assay: Antimicrobial activity against Escherichia coli 10-1 after 18-24 hrs by two-fold serial dilution method
# Format: functional
# Method in brief: as §1
row,SMILES,MIC [µg/mL]
1,CS(=O)(=O)O.NCC1CN(c2nc3c(cc2F)c(=O)c(C(=O)O)cn3C2CC2)C/C1=N\OCc1cc2c(cc1Cl)OCO2 (racemic),> 128

# Tested on: Staphylococcus aureus
# Assay: Antimicrobial activity against Staphylococcus aureus ATCC […] after 18-24 hrs by two-fold serial dilution method
# Format: functional
# Method in brief: as §1
row,SMILES,MIC [µg/mL]
1,CS(=O)(=O)O.NCC1CN(c2nc3c(cc2F)c(=O)c(C(=O)O)cn3C2CC2)C/C1=N\OCc1cc2c(cc1Cl)OCO2 (racemic),0.015

# Tested on: Staphylococcus epidermidis
# Assay: Antimicrobial activity against extended spectrum beta-lactamases-producing methicillin-resistant Staphylococcus epidermidis 10-10 after 18-24 hrs by two-fold serial dilution method
# Format: functional
# Method in brief: (§2)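 Agar twofold serial dilution MIC against clinical isolates. MIC was taken as the lowest concentration giving complete inhibition of bacterial growth after incubation at 35 °C for 18-24 h.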
row,SMILES,MIC [µg/mL]
1,CS(=O)(=O)O.NCC1CN(c2nc3c(cc2F)c(=O)c(C(=O)O)cn3C2CC2)C/C1=N\OCc1cc2c(cc1Cl)OCO2 (racemic),2

# Tested on: Staphylococcus aureus
# Assay: Antimicrobial activity against extended spectrum beta-lactamases-producing methicillin-sensitive Staphylococcus aureus 10-14 after 18-24 hrs by two-fold serial dilution method
# Format: functional
# Method in brief: as §1
row,SMILES,MIC [µg/mL]
1,CS(=O)(=O)O.NCC1CN(c2nc3c(cc2F)c(=O)c(C(=O)O)cn3C2CC2)C/C1=N\OCc1cc2c(cc1Cl)OCO2 (racemic),0.06

# Tested on: Pseudomonas aeruginosa
# Assay: Antimicrobial activity against Pseudomonas aeruginosa 10-12 after 18-24 hrs by two-fold serial dilution method
# Format: functional
# Method in brief: as §1
row,SMILES,MIC [µg/mL]
1,CS(=O)(=O)O.NCC1CN(c2nc3c(cc2F)c(=O)c(C(=O)O)cn3C2CC2)C/C1=N\OCc1cc2c(cc1Cl)OCO2 (racemic),8

# Tested on: Escherichia coli
# Assay: Antimicrobial activity against Escherichia coli ATCC 25922 after 18-24 hrs by two-fold serial dilution method
# Format: functional
# Method in brief: as §1
row,SMILES,MIC [µg/mL]
1,CS(=O)(=O)O.NCC1CN(c2nc3c(cc2F)c(=O)c(C(=O)O)cn3C2CC2)C/C1=N\OCc1cc2c(cc1Cl)OCO2 (racemic),0.25

# Tested on: Escherichia coli
# Assay: Antimicrobial activity against extended spectrum beta-lactamases-producing Escherichia coli 10-4 after 18-24 hrs by two-fold serial dilution method
# Format: functional
# Method in brief: as §1
row,SMILES,MIC [µg/mL]
1,CS(=O)(=O)O.NCC1CN(c2nc3c(cc2F)c(=O)c(C(=O)O)cn3C2CC2)C/C1=N\OCc1cc2c(cc1Cl)OCO2 (racemic),8

# Tested on: Pseudomonas aeruginosa
# Assay: Antimicrobial activity against extended spectrum beta-lactamases-producing Pseudomonas aeruginosa 10-15 after 18-24 hrs by two-fold serial dilution method
# Format: functional
# Method in brief: as §1
row,SMILES,MIC [µg/mL]
1,CS(=O)(=O)O.NCC1CN(c2nc3c(cc2F)c(=O)c(C(=O)O)cn3C2CC2)C/C1=N\OCc1cc2c(cc1Cl)OCO2 (racemic),32

# Tested on: Pseudomonas aeruginosa
# Assay: Antimicrobial activity against extended spectrum beta-lactamases-producing Pseudomonas aeruginosa 10-5 after 18-24 hrs by two-fold serial dilution method
# Format: functional
# Method in brief: as §1
row,SMILES,MIC [µg/mL]
1,CS(=O)(=O)O.NCC1CN(c2nc3c(cc2F)c(=O)c(C(=O)O)cn3C2CC2)C/C1=N\OCc1cc2c(cc1Cl)OCO2 (racemic),8

# Tested on: Staphylococcus aureus
# Assay: Antimicrobial activity against extended spectrum beta-lactamases-producing methicillin-sensitive Staphylococcus aureus 10-13 after 18-24 hrs by two-fold serial dilution method
# Format: functional
# Method in brief: as §1
row,SMILES,MIC [µg/mL]
1,CS(=O)(=O)O.NCC1CN(c2nc3c(cc2F)c(=O)c(C(=O)O)cn3C2CC2)C/C1=N\OCc1cc2c(cc1Cl)OCO2 (racemic),0.03

# Tested on: Staphylococcus epidermidis
# Assay: Antimicrobial activity against extended spectrum beta-lactamases-producing methicillin-resistant Staphylococcus epidermidis 10-13 after 18-24 hrs by two-fold serial dilution method
# Format: functional
# Method in brief: as §2
row,SMILES,MIC [µg/mL]
1,CS(=O)(=O)O.NCC1CN(c2nc3c(cc2F)c(=O)c(C(=O)O)cn3C2CC2)C/C1=N\OCc1cc2c(cc1Cl)OCO2 (racemic),2
